# From PubChem BioAssay
# In the library only some 2.4% were active in any assay of this set; here they are far more common.
# NR2E3 ag-1 = agonists of human NR2E3 nuclear receptor. actives 0.35% (n = 360,000). Q9Y5X4. AID 602229. CHO-S Gal4-NCOR/VP16-NR2E3 two-hybrid, luciferase. inhibition of corepressor binding, % at 3.98 µM;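 active means inhibition above the mean of all tested compounds plus 3 SD, cut at about 70% in these data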;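 further: higher means lower luciferase signal from less NR2E3 corepressor binding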
# Target sequence (Q9Y5X4 whole entry, looked up, the tested form may be a part): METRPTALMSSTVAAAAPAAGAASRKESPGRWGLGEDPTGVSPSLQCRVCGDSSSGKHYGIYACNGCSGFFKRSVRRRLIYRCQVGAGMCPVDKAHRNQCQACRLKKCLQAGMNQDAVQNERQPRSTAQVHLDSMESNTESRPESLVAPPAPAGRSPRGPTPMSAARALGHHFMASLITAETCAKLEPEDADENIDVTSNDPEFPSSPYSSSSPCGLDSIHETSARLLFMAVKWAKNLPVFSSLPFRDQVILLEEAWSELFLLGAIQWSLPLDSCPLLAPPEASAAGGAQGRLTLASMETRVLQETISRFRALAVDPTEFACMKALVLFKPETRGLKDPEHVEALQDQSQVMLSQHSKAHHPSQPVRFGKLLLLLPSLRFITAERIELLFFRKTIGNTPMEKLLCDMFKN
# 697 NFkB inh = inhibitors of the PMA/ionomycin-induced NF-kB reporter in 697 B cells; AID 435022; 697 B-cell NF-kB luciferase reporter, 16 h; inhibition, % at 4 µM; actives 0.33% (n = 330,000); in the data active means inhibition above about 35%
# Jurkat NFkB inh = lowers PMA/ionomycin-induced NF-kB signal in Jurkat cells | PMA/ionomycin-induced NF-kB luciferase reporter, luminescence | inhibition, % at 4 µM | actives 0.53% (n = 330,000); in the data active means inhibition above about 50%
# MPTP block = permeability transition pore inhibition. inhibition, % at 10 µM. actives 1.4% (n = 360,000). AID 602449. isolated mouse mitochondria, Ca2+ swelling absorbance, 30 min;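 active means inhibition of 50% or more, scaled per plate between neutral and stimulator controls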
# aDG glyco up = increases alpha dystroglycan glycosylation; activation, % at 10 µM; Pro5-aDG cells, alpha-DG glycosylation AlphaScreen (IIH6); 0% Pro5, 100% B10-LARGE cell signal; actives 0.22% (n = 360,000); AID 624168;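 active means activation of at least 8% versus controls, or a plate z-score of at least 8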;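 further: Pro5 are CHO cells carrying HIG-tagged alpha-DG that lacks glycosylation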
# NR2E3 ag-2 = agonists of human nuclear receptor NR2E3 | GST-NR2E3/biotin-RetCOR TR-FRET, 1536-well | AID 2300 | actives 0.12% (n = 320,000) | Q9Y5X4 | inhibition of corepressor binding, % at 4.78 µM;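 active means percent inhibition above the cutoff of mean plus 3 SD of all tested compounds, set per screening campaign, cut at about 20% in these data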
#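 Material: NR2E3–RetCOR corepressor complex | Quantity: 1.35 nM GST-tagged NR2E3 final | Schedule: 5 h at 4 °C | Replication: Singlicate compound wells | Reagent: RetCOR corepressor, biotinylated, 7 nM | Controls: Biotin wells as high control, 0.6% DMSO wells as low control | Signal: TR-FRET, Eu(K)-anti-GST donor, streptavidin-D2 acceptor, ex 340, em 617/671 nm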
# Jurkat NFkB conf = lowers PMA/ionomycin-induced NF-kB signal in Jurkat cells | shares compounds with Jurkat NFkB inh | Jurkat NF-kB luciferase, 16 h | inhibition, % at 4 µM | actives 27% (n = 2,700);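 active means inhibition reaching about 45% at 4 µM in either replicate, limit read from the data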
# A number is an active result; n = inactive; x = no result given.
SMILES,NR2E3 ag-1,697 NFkB inh,Jurkat NFkB inh,MPTP block,aDG glyco up,NR2E3 ag-2,Jurkat NFkB conf
Cn1nc(C(C)(C)C)cc1C(=O)N1CCCCC1c1cc(C(=O)Nc2cccc(C#N)c2)no1 (stereo not given),n,x,x,n,n,x,x
O=C(Nc1ccccc1)NC(Cc1ccc(O)cc1)C(=O)O (stereo not given),n,n,n,n,n,n,x
Cc1cc(NS(=O)(=O)c2ccc(NC(=O)Nc3cccc(C(F)(F)F)c3)cc2)no1,n,n,n,n,n,n,x
Cn1cccc1C(=O)c1cccc([N+](=O)[O-])c1,n,n,n,n,n,n,x
CCCCn1c(N)c(N(CCOC)C(=O)CCNC(=O)NC23CC4CC(CC(C4)C2)C3)c(=O)[nH]c1=O,n,x,x,n,n,x,x
O=C(CSc1nnc(-c2ccccc2Cl)o1)N1CCCC1,n,n,n,n,n,n,x
CCc1ccc(-c2cc(C)no2)cc1S(=O)(=O)N1CCN(c2ccccc2)CC1,n,n,52.6,n,n,n,n
COc1cccc(OC)c1OC(=O)c1ccccc1,n,x,x,n,n,x,x
O=S(=O)(Nc1ccccc1)c1ccc(-c2cnc(C3CC3)o2)cc1,n,n,53,n,n,n,n
CCC(=O)N1CCc2cc(OC)c(OC)cc2C1COc1ccc(F)cc1 (stereo not given),n,n,64,n,n,n,n
COc1ccc(N(C)C(=O)Nc2ccc3nsnc3c2)cc1,n,x,x,n,n,x,x
CCOC(=O)N1CCN(C(=O)c2ccc3c(c2)sc2nc(-c4ccc(OC)cc4)cn23)CC1,n,n,n,n,n,n,x
COc1cc(C(=O)Nc2ccc3c(c2)CCN3C(C)=O)cc(OC)c1OC,n,n,68,n,n,n,n
S=C(Nc1ccccc1)Nc1ccccn1,n,x,x,n,n,x,x
COc1ccc(-c2cc(C(=O)Nc3cc(Br)ccc3O)no2)cc1,n,n,n,n,n,n,x
COC(=O)c1cc(Br)ccc1N(Cc1cc(OC)cc(OC)c1)S(C)(=O)=O,n,n,n,n,n,n,x
COc1ccc(C(=O)Nc2ccc(-c3ccc(C)o3)cc2)cc1S(=O)(=O)N1CCOCC1,n,n,59,n,n,n,n
O=C(CSCc1ccccc1Cl)NNC(=S)Nc1ccccc1,n,n,n,n,n,n,x
CCOc1ccccc1C(=O)Nc1ccc2nc(N3CCN(c4ncccn4)CC3)cc(C)c2c1,x,n,70,x,x,n,n
COc1ccccc1N1CCN(C(=O)c2ccc(-c3ccc(Cl)cc3)o2)CC1,n,n,62.9,n,n,n,52.7
COCc1ccccc1C1=CC(=O)C[C@H](c2ccc(F)cc2)C1,n,n,n,n,n,n,x
CCn1c(O)c(N=NC(=O)CNc2cccc(C)c2)c2ccccc21,n,n,n,n,n,n,x
C/C(=N\NC(=O)c1c(Br)cnn1C)c1ccc(NC(=O)c2ccc(F)cc2)cc1,n,n,n,n,n,n,x
CCc1ccc(C2c3[nH]c4ccccc4c3CCN2C(=O)c2cc(C)nn2C)cc1 (stereo not given),n,n,n,n,n,n,x
O=C(Nc1ccc(F)cc1F)N1CCCN(c2ccc([N+](=O)[O-])cn2)CC1,n,n,n,n,n,n,x
SMILES,NR2E3 ag-1,697 NFkB inh,Jurkat NFkB inh,MPTP block,aDG glyco up,NR2E3 ag-2,Jurkat NFkB conf
CN(Cc1ccccc1)Cc1c(O)ccc2ccccc12,n,n,n,n,n,n,x
CC(C)(C)c1csc(N/N=C/c2ccc(O)cc2)n1,n,n,n,n,n,n,x
c1csc(-c2nnc(-c3ccc(N4CCOCC4)cc3)o2)c1,n,n,n,n,n,n,n
Cc1ccc(O)c(NC(=O)c2cc(-c3ccc(F)cc3)on2)c1,n,n,71,n,n,n,n
CCOc1cccc(CN2CCC(N3CCC(C(=O)NCC4CCCO4)CC3)CC2)c1 (stereo not given),n,n,n,n,n,n,x
O=C(N/N=C/c1ccccc1)c1ccco1,n,n,n,n,n,n,x
C[C@H]1O[C@@H](O[C@H]2CC[C@@]3(C)C(CC[C@]4(C)C3C=CC3=C5CC(C)(C)CC[C@]5(CO)[C@H](O)C[C@]34C)[C@]2(C)CO)[C@H](O)[C@@H](O[C@@H]2O[C@H](CO)[C@@H](O)[C@H](O)[C@H]2O)[C@H]1O (stereo not given in full),n,n,n,n,n,x,x
Brc1ccc(-c2cn3ccccc3n2)s1,n,n,n,n,n,n,n
Cc1nn(-c2ccccc2)c(N)c1-c1ccccc1,n,n,n,n,n,n,x
C[C@@]12C(=O)Nc3cc(F)ccc3C(=O)N1[C@H]1c3ccccc3OC[C@@H]1[C@@H]2c1ccccc1,n,n,n,n,n,n,x
O=C(COc1ccc(Br)cc1)N/N=C1\SCC(=O)N1c1ccc(F)cc1,n,n,99,n,n,n,n
Cc1ccc2c(c1)C=CC(C#N)N2C(=O)c1ccccc1 (stereo not given),n,n,55,n,n,n,n
Cc1ccc(NC(=O)CNC(=O)C23CC4CC(CC(C4)C2)C3)nc1,n,x,x,n,n,x,x
COc1ccc(CC(=O)NCc2ccc(-n3cccc3)cc2)cc1OC,n,n,55.0,n,n,n,n
O=C(NCc1ccco1)C1CC(c2cc(C(F)(F)F)cc(C(F)(F)F)c2)=NO1 (stereo not given),n,n,62,n,n,n,n
CN1CCN(C(=O)c2ccccc2NC(=O)c2sc3ccccc3c2Cl)CC1,n,n,n,n,n,n,x
COc1ccc(N=Nc2ccc(O)c3ncccc23)cc1,n,n,74,n,n,n,n
CN(c1cccc(NS(=O)(=O)c2ccccc2)c1)S(C)(=O)=O,n,n,n,n,n,n,x
COc1ccc(NC(=O)Nc2ccccc2F)cc1Cl,n,n,n,n,n,n,x
CCCc1cc(C(=O)Nc2nccs2)cs1,n,n,n,n,n,n,n
COc1ccccc1CNC(=O)C1CC(c2cccc([N+](=O)[O-])c2)=NO1 (stereo not given),n,n,55,n,n,n,n
COc1cc(C(=O)Nc2ccc3c(c2)Cc2ccccc2-3)cc(OC)c1OC,n,n,54,n,n,n,n
O=C(Nc1ccc(Br)cn1)c1cccc2c1-c1ccccc1C2=O,n,n,61,n,n,n,n
C=CCC1CCC/C(=N\NS(=O)(=O)c2ccc(C)cc2)C1 (stereo not given),n,n,n,n,n,n,x
O=[N+]([O-])c1cc(Cl)ccc1NCCNc1ncc(C(F)(F)F)cc1Cl,n,n,n,n,n,n,x
O=C(C[C@H]1C/C=C\C[C@H](Cc2ccc(F)cc2)C(=O)O[C@@H](c2ccccc2)CNC1=O)NCCO,n,n,n,n,n,x,x
O=C(O)COc1ccccc1/C=N/NC(=O)CN1CCN(Cc2ccc(Cl)cc2)CC1,n,n,n,n,n,n,x
N#C/C(=C\c1ccc(N2CCOCC2)o1)c1ccccc1,n,n,n,n,n,n,x
